pEC50, pIC50, pKi: −log10 of the molar value.
Assays:
[1] = molecular target: T1, Cholecystokinin receptor (Homo sapiens) (UniProt P32239+P32238); assay: Agonist activity at CCK receptor of guinea pig ileum at 1 uM; assay type: functional, tissue-based; details: Cavia porcellus, target entry is the homologue from another species
Outline: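 Guinea pig ileum LMMP strips (male Hartley), 20-mL baths, 1 g tension, oxygenated Krebs bicarbonate buffer, 37 °C. Tissue first challenged with 67 mM KCl to set maximal contraction. Test compound added to the bath; agonist activity taken as contraction height as a percentage of the maximal KCl contraction (A50).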

[2] = molecular target: T2, Delta-type opioid receptor (Homo sapiens, UniProt P41143); assay: Inhibition of [35S]GTP-gamma-S binding to human delta opioid receptor expressed in CHO cells; assay type: functional, cell-based
T2 sequence (P41143 whole entry): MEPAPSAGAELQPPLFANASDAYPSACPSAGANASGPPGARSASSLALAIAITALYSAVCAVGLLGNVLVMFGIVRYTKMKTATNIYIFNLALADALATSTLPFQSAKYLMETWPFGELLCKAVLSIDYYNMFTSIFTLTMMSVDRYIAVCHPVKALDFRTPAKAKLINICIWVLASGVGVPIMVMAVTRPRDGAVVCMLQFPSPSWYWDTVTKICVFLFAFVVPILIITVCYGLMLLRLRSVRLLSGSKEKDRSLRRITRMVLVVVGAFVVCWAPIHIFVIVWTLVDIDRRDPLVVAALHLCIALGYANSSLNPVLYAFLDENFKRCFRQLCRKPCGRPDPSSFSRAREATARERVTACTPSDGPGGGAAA
Outline: (§1)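 CHO-expressed receptor membranes (10 µg) in 50 mM HEPES pH 7.4 with EDTA, 5 mM MgCl2, 30 µM GDP, DTT, 100 mM NaCl, PMSF, BSA and 0.1 nM [35S]GTPγS. Test drug at various concentrations, duplicate or triplicate, 90 min at 30 °C. Nonspecific binding with 10 µM GTPγS.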

[3] = molecular target: Mu-type opioid receptor (Rattus norvegicus) (UniProt P33535); assay: (§2) Inhibition of [35S]GTP-gamma-S binding to rat mu opioid receptor expressed in CHO cells; assay type: functional, cell-based; outline: as §1
Chain of Mu-type opioid receptor (Rattus norvegicus) (P33535 whole entry): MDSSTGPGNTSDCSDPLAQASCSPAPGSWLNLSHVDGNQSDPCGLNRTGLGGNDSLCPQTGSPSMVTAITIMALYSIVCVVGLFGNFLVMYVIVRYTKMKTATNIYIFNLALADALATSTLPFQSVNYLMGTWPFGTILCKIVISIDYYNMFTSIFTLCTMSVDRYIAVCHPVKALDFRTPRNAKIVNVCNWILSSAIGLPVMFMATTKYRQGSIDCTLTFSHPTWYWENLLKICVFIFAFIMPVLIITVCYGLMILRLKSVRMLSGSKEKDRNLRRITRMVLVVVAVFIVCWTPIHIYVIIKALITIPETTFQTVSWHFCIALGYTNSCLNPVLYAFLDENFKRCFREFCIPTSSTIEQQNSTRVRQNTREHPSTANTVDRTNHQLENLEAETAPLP

[4] = molecular target: T1, Cholecystokinin receptor (Homo sapiens); assay: Antagonist activity at CCK receptor by inhibition of CCK8-induced muscle contraction in unstimulated GPI/LMMP; assay type: functional; details: Cavia porcellus; target entry is the homologue from another species
Outline: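 Male Hartley guinea pig ileum LMMP strips, 1 g tension, oxygenated Krebs bicarbonate buffer, 37 °C; 67 mM KCl sets maximal contractility. Initial noncumulative CCK-8 dose-response curve built. Test compound added without electrical stimulation; 3 min later the CCK-8 curve was rebuilt at an antagonist dose giving about a 3-fold rightward shift. Ke is the antagonist concentration halving CCK-8 activity.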

[5] = molecular target: Delta-type opioid receptor (Mus musculus, UniProt P32300); assay: Agonist activity at delta opioid receptor by inhibition of muscle contraction in electrically stimulated isolated mouse vas deferens; assay type: functional, tissue-based
Chain of Delta-type opioid receptor (Mus musculus, UniProt P32300) (P32300 whole entry): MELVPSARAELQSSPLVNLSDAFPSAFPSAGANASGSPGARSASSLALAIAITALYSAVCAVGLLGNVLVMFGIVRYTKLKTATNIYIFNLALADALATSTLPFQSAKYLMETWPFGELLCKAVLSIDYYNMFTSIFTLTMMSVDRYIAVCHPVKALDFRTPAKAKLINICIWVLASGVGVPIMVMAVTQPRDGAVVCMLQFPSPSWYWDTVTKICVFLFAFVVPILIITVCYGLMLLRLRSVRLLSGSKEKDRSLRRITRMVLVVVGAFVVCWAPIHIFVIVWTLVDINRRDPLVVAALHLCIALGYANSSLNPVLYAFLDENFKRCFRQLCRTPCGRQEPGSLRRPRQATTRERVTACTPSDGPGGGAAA
Outline: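 Male ICR mouse vasa deferentia in 20-mL baths, 0.5 g tension, oxygenated Mg-free Krebs at 37 °C; field stimulation 0.1 Hz, 2.0 ms single pulses, supramaximal voltage. Tissue integrity checked with DPDPE (10 nM). Compound added cumulatively until maximal inhibition. Inhibition taken as mean contraction height for 1 min before dosing versus height 3 min after. IC50 from Hill-equation fit by nonlinear least squares.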

Mu-type opioid receptor [6] = molecular target: T3, Mu-type opioid receptor (Rattus norvegicus, UniProt P33535); assay: Displacement of [3H]DAMGO from rat mu opioid receptor expressed in HN9.10 cells; assay type: cell-based
T3 sequence (P33535 whole entry): as the sequence (P33535 whole entry) above
Outline: (§3)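 Membranes (50 µg) from HN9.10 neuroblastoma cells stably expressing rat MOR or human DOR. Buffer was 50 mM Tris pH 7.4 with bacitracin, bestatin, captopril, PMSF and 1 mg/mL BSA. Radioligand was [3H]DAMGO (MOR) or [3H]DPDPE (DOR), each 1.0 nM, with 10 test concentrations. Incubated 3 h at 25 °C, in duplicate. Nonspecific binding with 10 µM naloxone. Filtration, then scintillation counting.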

[7] = molecular target: T4, Gastrin/cholecystokinin type B receptor (Homo sapiens, UniProt P32239); assay: Displacement of [125I]CCK8 from human CCK2 receptor expressed in HEK293 cells; assay type: cell-based
T4 sequence (P32239 whole entry): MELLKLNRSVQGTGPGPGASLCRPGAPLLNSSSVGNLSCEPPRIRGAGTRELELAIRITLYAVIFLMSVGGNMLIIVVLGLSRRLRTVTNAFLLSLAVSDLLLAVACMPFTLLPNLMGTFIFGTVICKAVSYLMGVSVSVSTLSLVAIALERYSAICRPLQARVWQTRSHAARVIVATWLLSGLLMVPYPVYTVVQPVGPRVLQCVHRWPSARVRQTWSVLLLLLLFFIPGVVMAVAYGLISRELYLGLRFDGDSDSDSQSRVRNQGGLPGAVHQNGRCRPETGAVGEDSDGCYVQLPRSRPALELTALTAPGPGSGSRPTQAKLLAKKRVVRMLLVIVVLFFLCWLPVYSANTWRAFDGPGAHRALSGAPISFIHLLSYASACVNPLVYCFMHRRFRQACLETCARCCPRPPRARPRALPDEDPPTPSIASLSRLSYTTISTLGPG

Mu-type opioid receptor [8] = molecular target: T3, Mu-type opioid receptor; assay: as §2; assay type: functional, cell-based; details: for pEC50: read-out: EC50; outline: as §1
[9] = molecular target: T2, Delta-type opioid receptor; assay: Displacement of [3H]DPDPE from human delta opioid receptor expressed in HN9.10 cells; assay type: cell-based; outline: as §3
[10] = molecular target: T5, Cholecystokinin receptor type A (Homo sapiens, UniProt P32238); assay: Displacement of [125I]CCK8 from human CCK1 receptor expressed in HEK293 cells; assay type: cell-based
T5 sequence (P32238 whole entry): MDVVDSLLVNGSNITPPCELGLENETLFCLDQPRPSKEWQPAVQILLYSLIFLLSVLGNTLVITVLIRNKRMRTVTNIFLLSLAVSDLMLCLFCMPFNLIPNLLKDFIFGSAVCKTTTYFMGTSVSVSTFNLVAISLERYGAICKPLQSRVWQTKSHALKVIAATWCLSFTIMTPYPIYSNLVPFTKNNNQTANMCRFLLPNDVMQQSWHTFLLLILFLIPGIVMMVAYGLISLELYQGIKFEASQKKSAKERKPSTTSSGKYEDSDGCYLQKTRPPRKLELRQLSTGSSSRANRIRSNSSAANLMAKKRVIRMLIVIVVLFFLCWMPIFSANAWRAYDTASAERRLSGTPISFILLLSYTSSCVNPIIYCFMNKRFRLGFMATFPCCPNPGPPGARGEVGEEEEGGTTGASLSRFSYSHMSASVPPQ

Mu-type opioid receptor [11] = molecular target: Mu-type opioid receptor (Cavia porcellus, UniProt P97266); assay: Agonist activity at mu opioid receptor by inhibition of muscle contraction in electrically stimulated isolated guinea pig ileum; assay type: functional, tissue-based
Chain of Mu-type opioid receptor (Cavia porcellus, UniProt P97266) (P97266 whole entry): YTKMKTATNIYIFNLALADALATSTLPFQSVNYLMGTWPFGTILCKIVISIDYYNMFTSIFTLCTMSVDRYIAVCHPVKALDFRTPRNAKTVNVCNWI
Outline: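 Longitudinal muscle–myenteric plexus strips from male Hartley guinea pig ileum, 1 g tension, oxygenated Krebs at 37 °C, 15 min equilibration. Stimulated at 0.1 Hz, 0.4 ms, supramaximal voltage. Integrity checked with PL-017 (10 nM). Compound added until maximal inhibition. Inhibition taken as contraction height 1 min before versus 3 min after dosing. IC50 from Hill-equation fit.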

Structure (SMILES) | Activity [1] [%] | Emax [2] [%] | Emax [3] [%] | pIC50 [5] | pIC50 (Mu-type opioid receptor [6]) | pKi (Mu-type opioid receptor [6]) | pIC50 [7] | pKi [7] | pEC50 [2] | pEC50 (Mu-type opioid receptor [8]) | pIC50 [9] | pKi [9] | pIC50 [10] | pKi [10] | pIC50 (Mu-type opioid receptor [11]) | also measured
CCCC[C@@H](C(=O)N[C@@H](Cc1cn(C(C)=O)c2ccccc12)C(=O)O)N(C(=O)Nc1ccccc1Cl)C(=O)[C@H](CC(=O)O)NC(=O)[C@H](Cc1ccccc1)N(C)N[C@@H](Cc1ccccc1)C(=O)NCC(=O)N[C@H](C)C(=O)N[C@@H](Cc1ccc(O)cc1)C(=O)O | 0 | 81 | 33 |  |  |  |  |  |  |  |  |  |  |  |  | Ke [4]: 150 nM
CCCC[C@H](NC(=O)[C@@H](Cc1c[nH]c2ccccc12)NC(=O)OC12CC3CC(CC(C3)C1)C2)C(=O)N[C@@H](CC(=O)O)C(=O)N[C@@H](Cc1ccccc1)C(=O)NNC(=O)[C@H](Cc1ccccc1)NC(=O)CNC(=O)[C@@H](C)NC(=O)[C@@H](N)Cc1ccc(O)cc1 |  |  |  | 7.42 | 6.71 | 7.06 | 6.25 | 6.25 | 7.57 | 8.00 | 9.38 | 9.64 | 6.07 | 6.08 | 6.19 | 
CCCC[C@H](NC(=O)[C@H](CC(=O)O)NC(=O)[C@H](Cc1ccccc1)NN[C@@H](Cc1ccccc1)C(=O)NCC(=O)N[C@H](C)C(=O)N[C@@H](Cc1ccc(O)cc1)C(=O)O)C(=O)N[C@@H](Cc1cn(C(=O)OC(C)(C)C)c2ccccc12)C(=O)O | 0 | 54 | 83 |  |  |  |  |  |  |  |  |  |  |  |  | Ke [4]: 14 nM
CCCC[C@H](NC(=O)[C@H](N)Cc1c[nH]c2ccccc12)C(=O)N[C@@H](CC(=O)O)C(=O)N[C@@H](Cc1ccccc1)C(=O)NNC(=O)[C@H](Cc1ccccc1)NC(=O)CNC(=O)[C@@H](C)NC(=O)[C@@H](N)Cc1ccc(O)cc1 |  |  |  | 7.59 | 8.92 | 9.29 | 5.03 | 5.03 | 8.03 | 8.02 | 8.49 | 8.85 | 4.99 | 5.00 | 7.09 | EC50 (Mu-type opioid receptor [8]; read-out: Log EC50 (converted)): 9.77 nM
CCCC[C@H](NC(=O)[C@H](CC(=O)O)NC(=O)[C@H](Cc1ccccc1)NN[C@@H](Cc1ccccc1)C(=O)NCC(=O)N[C@H](C)C(=O)N[C@@H](Cc1ccc(O)cc1)C(=O)O)C(=O)N[C@H](Cc1cn(C(=O)OC(C)(C)C)c2ccccc12)C(=O)O | 0 | 100 | 170 |  |  |  |  |  |  |  |  |  |  |  |  | Ke [4]: 6.5 nM
CCCC[C@H](NC(=O)[C@H](Cc1c[nH]c2ccccc12)NC(=O)OC(C)(C)C)C(=O)N[C@@H](CC(=O)O)C(=O)N[C@@H](Cc1ccccc1)C(=O)NNC(=O)[C@H](Cc1ccccc1)NC(=O)CNC(=O)[C@@H](C)NC(=O)[C@@H](N)Cc1ccc(O)cc1 |  |  |  | 6.64 | 7.26 | 7.62 | 5.40 | 5.42 | 7.57 | 8.02 | 6.86 | 7.23 | 5.39 | 5.39 | 7.26 | 
CCCC[C@H](NC(=O)[C@H](Cc1c[nH]c2ccccc12)NC(C)=O)C(=O)N[C@@H](CC(=O)O)C(=O)N[C@@H](Cc1ccccc1)C(=O)NNC(=O)[C@H](Cc1ccccc1)NC(=O)CNC(=O)[C@@H](C)NC(=O)[C@@H](N)Cc1ccc(O)cc1 |  |  |  | 7.44 | 7.21 | 7.59 | 5.88 | 5.89 | 7.27 | 7.12 | 7.27 | 7.64 |  |  | 7.55 | 
CCCC[C@H](NC(=O)[C@@H](Cc1c[nH]c2ccccc12)NC(=O)OC1C2CC3CC(C2)CC1C3)C(=O)N[C@@H](CC(=O)O)C(=O)N[C@@H](Cc1ccccc1)C(=O)NNC(=O)[C@H](Cc1ccccc1)NC(=O)CNC(=O)[C@@H](C)NC(=O)[C@@H](N)Cc1ccc(O)cc1 (some centres not stated) |  |  |  | 7.08 | 7.43 | 7.80 | 6.03 | 6.03 | 8.25 | 6.62 | 8.11 | 8.47 | 6.24 | 6.25 | 5.92 | 
CC(=O)N[C@@H](Cc1c[nH]c2ccccc12)C(=O)N[C@@H](CCCCNC(=O)Nc1ccccc1Cl)C(=O)N[C@@H](CC(=O)O)C(=O)N(C)[C@@H](Cc1ccccc1)C(=O)NNC(=O)[C@H](Cc1ccccc1)NC(=O)CNC(=O)[C@@H](C)NC(=O)[C@@H](N)Cc1ccc(O)cc1 |  |  |  | 7.59 |  | 9.04 |  |  |  |  |  | 9.32 |  |  | 6.70 | Log IC50 (Mu-type opioid receptor [6]): -8.67; pKi ([7]; hek293): 5.77; Log IC50 ([7]; hek293): -5.76; pEC50 ([2]; cho): 8.89; pEC50 (Mu-type opioid receptor [8]; cho): 7.82; Log IC50 [9]: -8.95; pKi ([10]; hek293): 6.00; Log IC50 ([10]; hek293): -5.99
CCCC[C@@H](C(=O)N[C@@H](CC(=O)O)C(=O)N[C@@H](Cc1ccccc1)C(=O)NNC(=O)[C@H](Cc1ccccc1)NC(=O)CNC(=O)[C@@H](C)NC(=O)[C@@H](N)Cc1ccc(O)cc1)N(C)C(=O)[C@@H](Cc1c[nH]c2ccccc12)NC(=O)OC(C)(C)C |  |  |  | 7.38 | 7.32 | 7.70 | 5.81 | 5.82 | 7.59 | 9.19 | 8.70 | 9.09 | 5.72 | 5.72 |  | 
CCCC[C@H](NC(=O)[C@@H](Cc1c[nH]c2ccccc12)NC(=O)OC(C)(C)C)C(=O)N[C@@H](CC(=O)O)C(=O)N[C@@H](Cc1ccccc1)C(=O)NNC(=O)[C@H](Cc1ccccc1)NC(=O)CNC(=O)[C@@H](C)NC(=O)[C@@H](N)Cc1ccc(O)cc1 |  |  |  | 7.62 | 7.19 | 7.51 | 5.00 | < 5.00 | 7.13 | 6.68 | 7.03 | 7.35 | 4.45 | < 5.00 | 6.34 | 
CCCC[C@H](NC(=O)[C@H](Cc1c[nH]c2ccccc12)NC(C)=O)C(=O)N[C@@H](CC(=O)O)C(=O)N(C)[C@@H](Cc1ccccc1)C(=O)NNC(=O)[C@H](Cc1ccccc1)NC(=O)CNC(=O)[C@@H](C)NC(=O)[C@@H](N)Cc1ccc(O)cc1 |  |  |  | 8.29 |  | 8.28 |  |  |  |  |  | 8.28 |  |  | 7.21 | Log IC50 (Mu-type opioid receptor [6]): -7.96; pEC50 ([2]; cho): 9.28; pEC50 (Mu-type opioid receptor [8]; cho): 8.28; Log IC50 [9]: -7.97
CCCC[C@H](NC(=O)[C@H](CC(=O)O)NC(=O)[C@H](Cc1ccccc1)NN[C@@H](Cc1ccccc1)C(=O)NCC(=O)N[C@H](C)C(=O)N[C@@H](Cc1ccc(O)cc1)C(=O)O)C(=O)N[C@H](Cc1cn(C(=O)OC2C3CC4CC(C3)CC2C4)c2ccccc12)C(=O)O (some centres not stated) | 0 | 61 | 60 |  |  |  |  |  |  |  |  |  |  |  |  | 

— ChEMBL document CHEMBL1138152, “Design and synthesis of novel hydrazide-linked bifunctional peptides as delta/mu opioid receptor agonists and CCK-1/CCK-2 receptor antagonists” (J Med Chem, 2006)
